Glyco luc inh – N-linked glycosylation inhibition; reporter increase, % at 12.5 µM; D54 ERlucT glycosylation luciferase reporter, 24 h; percent of 100 nM tunicamycin response; 0.23% of 360,000 active; AID 588692;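 active = mean luciferase reporter signal, scaled so untreated is 0 and the glycosylation-blocking control 100, at or above a set limit in every replicate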;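 note: luciferase carries N-glycosylation sites so blocking glycosylation raises the light; 0% = median of neutral control wells and 100% = median of 100 nM tunicamycin wells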
Rtt109 Vps75 – C. albicans Rtt109 histone acetyltransferase inhibition. Q5AAJ8. purified Rtt109/Vps75, ThioGlo CoA-SH fluorescence, 4 h. inhibition, % at 34.9 µM. 0.16% of 330,000 active. AID 540336;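 active = inhibition of at least 50% in every replicate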
Target sequence (Q5AAJ8 whole entry, looked up): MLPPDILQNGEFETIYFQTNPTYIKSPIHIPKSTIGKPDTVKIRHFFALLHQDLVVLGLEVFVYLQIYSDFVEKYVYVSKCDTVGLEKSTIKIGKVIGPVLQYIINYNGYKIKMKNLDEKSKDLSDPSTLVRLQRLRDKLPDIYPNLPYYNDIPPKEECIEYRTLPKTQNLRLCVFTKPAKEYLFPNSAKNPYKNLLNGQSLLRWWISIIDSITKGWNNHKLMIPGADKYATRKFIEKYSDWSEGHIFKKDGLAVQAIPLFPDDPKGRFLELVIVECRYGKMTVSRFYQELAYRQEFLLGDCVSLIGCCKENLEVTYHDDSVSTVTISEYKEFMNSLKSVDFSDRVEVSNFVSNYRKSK
Env fusion inh – blocks HIV Env-driven cell-cell fusion; 1.1% of 360,000 active; AID 651610; HeLa-JRFL Env/CEM21 cell fusion, luciferase; inhibition, % at 12.3 µM;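 active = mean replicate inhibition score of at least 50 and every replicate individually at or above 50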;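 note: 0% = plate neutral controls and 100% = maraviroc near 300 nM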
Arrestin-AP2 inh – inhibitors of human beta-arrestin and AP2 interaction; inhibition, % at 10 µM; 0.31% of 340,000 active; AID 504490; FITC-arrestin peptide / GST-AP2 beads, flow cytometry; AP2 beta2 appendage carries R879A mutation;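 active = inhibition above a set limit, near 3 SD of compounds lacking own fluorescence, cut at about 54% in these data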;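 note: plate controls were DMSO wells for no effect and 5 µM unlabelled arrestin peptide for full effect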
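Material – AP2 appendage R879A on GSH beads · Buffer or medium – PBS with 0.05% Tween 20 and 0.1% BSA · Probe or stimulus – fluorescein-tagged arrestin peptide at 50 nM final · Incubation – compound with beads 12 min RT, then probe 1 h RT · Detection – high-throughput flow cytometry of beads, ex 488, em 535 nm · Evaluation – percent response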
PfHsp90 set2 – reduces growth (ATP signal) of yeast expressing P. falciparum Hsp90 | S. cerevisiae expressing PfHsp90, BacTiter-Glo ATP, 48 h; yeast lacking PDR1 and PDR3 efflux regulators | inhibition, % at 9.4 µM | 0.32% of 310,000 active | AID 504621;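 active = every replicate shows inhibition above about 80%, whatever the replicate mean, limit read from the data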;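 note: 0% = DMSO neutral controls and 100% = 20 µM radicicol positive controls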
PAX8 inh HTS – inhibitors of PAX8 transcriptional activity in RMG-I cells; RMG-I TPO-luciferase reporter, SteadyGlo, 24 h; inhibition, % at 12.6 µM; 1.2% of 360,000 active;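 active = mean replicate inhibition at least 60% with every replicate also reaching 60%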;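 note: luciferase light reporting Pax8 driven TPO promoter activity; plate controls were median of neutral control wells for no effect and mitoxantrone controls for full effect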
Active calls of the source: *; [ ] = dose if it differs, or a comment. An excerpt weighted towards active compounds, which were near 2.3% of everything screened.

Results for COc1cccc(-c2ccc3c(c2)[C@H]2[C@H](CCN2S(=O)(=O)c2cccc(OC)c2)[C@@H](CO)N3)c1 ?
PAX8 inh HTS: 29

How did OCCN1CCN(Cc2cc(Cl)c3cccnc3c2O)CC1 do in these assays?
Glyco luc inh: 1; Rtt109 Vps75: -15; Env fusion inh: 21; Arrestin-AP2 inh: -5; PfHsp90 set2: 1

Results for C[C@@H]1CN([C@@H](C)CO)C(=O)c2cccc(NC(=O)Nc3ccc(C(F)(F)F)cc3)c2O[C@@H]1CN(C)Cc1ccc(Oc2ccccc2)cc1 ?
Env fusion inh: -34[16.7 µM]

What do the screens show for `Cn1c(Cc2cccc3ccccc23)nnc1SCC(=O)N1CCN(c2ccccc2)CC1`?
Glyco luc inh: -4; Rtt109 Vps75: 6; Env fusion inh: 63*; Arrestin-AP2 inh: 1; PfHsp90 set2: -12

Results for CCCCC(=O)NC(c1ccc(N(C)C)cc1)c1ccc2cccnc2c1O (stereo not drawn) ?
Glyco luc inh: -11; Rtt109 Vps75: 6; Env fusion inh: -4; Arrestin-AP2 inh: 11; PfHsp90 set2: 70; PAX8 inh HTS: 86*

Results for CCCCCCCCCCOC(=O)Cn1c(COc2ccccc2OC)[n+](C)c2ccccc21 ?
Glyco luc inh: 15; Rtt109 Vps75: 0; Env fusion inh: 86*; Arrestin-AP2 inh: -8; PfHsp90 set2: -31; PAX8 inh HTS: 70*

How did C[C@H]1CCCCO[C@H](CN(C)S(=O)(=O)c2ccc(F)cc2)[C@@H](C)CN([C@@H](C)CO)C(=O)c2cc(NS(C)(=O)=O)ccc2O1 do in these assays?
Env fusion inh: 2[16.7 µM]; PAX8 inh HTS: -5

Results for C/C=C/c1ccc(C2[C@@H]3CN(S(=O)(=O)c4ccccc4C)C[C@H]2N3)cc1 (stereo partly drawn) ?
PAX8 inh HTS: 2

Results for COc1ccc(NC(=O)N[C@H]2C=C[C@H](CC(=O)NC3CCCCC3)O[C@@H]2CO)cc1 ?
Env fusion inh: 18[16.7 µM]; PAX8 inh HTS: 5

How did C[C@@H]1CCCCO[C@H](CN(C)CC2CCCCC2)[C@H](C)CN([C@H](C)CO)C(=O)c2cc(NS(=O)(=O)c3ccccc3)ccc2O1 do in these assays?
Env fusion inh: 11[16.7 µM]; PAX8 inh HTS: 92*

How did O=C(N/N=C/c1ccsc1)c1cc2ccccc2o1 do in these assays?
Glyco luc inh: 2; Rtt109 Vps75: -1; Env fusion inh: -17; Arrestin-AP2 inh: -5; PfHsp90 set2: -8; PAX8 inh HTS: -23

What do the screens show for `CC(Oc1cccc(Cl)c1)C(=O)Nc1nc(-c2ccccn2)cs1` (stereo not drawn)?
Glyco luc inh: 0; Rtt109 Vps75: -2; Env fusion inh: 25; Arrestin-AP2 inh: -16; PfHsp90 set2: -15; PAX8 inh HTS: 71*

What do the screens show for `COc1cccc(S(=O)(=O)N2CCC3(CC2)CN(C(=O)Nc2cccc(F)c2)[C@H](CO)c2[nH]c4cc(OC)ccc4c23)c1`?
Env fusion inh: 22[16.7 µM]

How did O=C(NN=C(c1ccccc1)c1ccccn1)c1ccccc1 do in these assays?
Glyco luc inh: -8; Rtt109 Vps75: -4; Env fusion inh: 53; Arrestin-AP2 inh: 13; PfHsp90 set2: -7; PAX8 inh HTS: 77*

How did Cc1nn(C)c(C)c1S(=O)(=O)N(CC(=O)NC1CCCCCC1)c1ccc(C(C)C)cc1 do in these assays?
Glyco luc inh: 1; Rtt109 Vps75: -5; Env fusion inh: -7; Arrestin-AP2 inh: 12; PfHsp90 set2: -14; PAX8 inh HTS: 11

What do the screens show for `O=C(Nc1cccc(C(F)(F)F)c1)N1CCC(c2nc(-c3ccc(F)cc3)no2)CC1`?
Glyco luc inh: -3; Rtt109 Vps75: -2; Env fusion inh: 69*; Arrestin-AP2 inh: -9

What do the screens show for `C[C@@H]1CN([C@H](C)CO)C(=O)c2cc(NC(=O)Nc3ccc(C(F)(F)F)cc3)ccc2O[C@@H](C)CCCCO[C@H]1CN(C)C(=O)c1ccccc1`?
Env fusion inh: 56*[16.7 µM]; PAX8 inh HTS: 102*

Results for Cc1cccnc1Nc1nc(-c2ccccn2)cs1 ?
Glyco luc inh: -14; Rtt109 Vps75: 2; Arrestin-AP2 inh: 5; PfHsp90 set2: 106*

Results for CC(C)(C)C(=O)NC(=S)NNC(=O)c1sc2ccccc2c1Cl ?
Glyco luc inh: 0; Rtt109 Vps75: 6; Arrestin-AP2 inh: 0; PfHsp90 set2: 99*

How did CC(=O)N(C)C[C@H]1Oc2cc(C#CC(C)(C)O)ccc2S(=O)(=O)N([C@@H](C)CO)C[C@H]1C do in these assays?
Env fusion inh: -13[16.7 µM]

Results for C[C@H]1CN([C@@H](C)CO)C(=O)CCCn2cc(nn2)CO[C@H]1CN(C)C(=O)NC1CCCC1 ?
Env fusion inh: -6[16.7 µM]

How did O=C(COC(=O)c1ccc([N+](=O)[O-])s1)Nc1ccc(F)cc1 do in these assays?
Glyco luc inh: 0; Rtt109 Vps75: 10; Env fusion inh: 2; Arrestin-AP2 inh: 13; PfHsp90 set2: -8; PAX8 inh HTS: 1

How did CC(=O)c1sc(=S)n(-c2ccccc2)c1C do in these assays?
Glyco luc inh: 1; Rtt109 Vps75: 3; Env fusion inh: -1; Arrestin-AP2 inh: 0; PfHsp90 set2: 6; PAX8 inh HTS: -9

What do the screens show for `COc1cccc(-c2ccc([C@H]3[C@@H](CO)N4C(=O)CN(C(=O)C5CCCCC5)C[C@@H]34)cc2)c1`?
PAX8 inh HTS: -1

How did O=C(C1CCCO1)N1CCN(Cc2c(O)ccc3ccccc23)CC1 (stereo not drawn) do in these assays?
Glyco luc inh: 1; Rtt109 Vps75: 142*; Env fusion inh: 1; Arrestin-AP2 inh: 2; PfHsp90 set2: 3; PAX8 inh HTS: 5

Results for CC(C)NC(=O)Nc1ccc2c(c1)C(=O)N([C@@H](C)CO)C[C@@H](C)[C@@H](CN(C)Cc1ccncc1)OCCCC[C@@H](C)O2 ?
Env fusion inh: 13[16.7 µM]; PAX8 inh HTS: -9

How did CC(Sc1nc2ccccc2c(=O)n1C)C(=O)N(C)C1CCCCC1 (stereo not drawn) do in these assays?
Glyco luc inh: -2; Rtt109 Vps75: -1; Env fusion inh: 62*; Arrestin-AP2 inh: 4; PfHsp90 set2: -8; PAX8 inh HTS: 32

What do the screens show for `Cc1ccc(C(C(=O)NC2CCCC2)N(Cc2ccc(F)cc2)C(=O)c2csnn2)o1` (stereo not drawn)?
Glyco luc inh: -2; Rtt109 Vps75: 2; Env fusion inh: 42; Arrestin-AP2 inh: 16; PfHsp90 set2: -4; PAX8 inh HTS: 10

How did Cc1noc(C)c1NC(=O)NCC[C@H]1CC[C@H](NC(=O)c2ccccc2)[C@@H](CO)O1 do in these assays?
Env fusion inh: -7[16.7 µM]; PAX8 inh HTS: -2

Results for CC1(C)N=C(SCC(=O)Nc2ccc(Cl)cc2Cl)C(c2ccccc2)=N1 ?
Glyco luc inh: 0; Rtt109 Vps75: -3; Env fusion inh: -1; Arrestin-AP2 inh: 3; PfHsp90 set2: 99*

How did CC12CC3(C)CC(C)(C1)CC(C(=O)NCc1ccccn1)(C2)C3 do in these assays?
Glyco luc inh: -1; Rtt109 Vps75: 7; Env fusion inh: 23; Arrestin-AP2 inh: 37; PfHsp90 set2: -9; PAX8 inh HTS: 22
